“And” between values parts separate entries of the source, which are not always exact repeats. Equal entries are not always repeated.
Experiments:
Format in all cases: toxicity, cell-based
Fibroblast = test: Multiplex assay against human fibroblast; conditions: number of replicates 2
Procedure, shortened: (§1)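 Per cents of healthy-nucleus cells form the tubulin, mitochondrial-mass and membrane-permeability phenotype values. Live cells were stained at seeding with Hoechst33342, BioTracker Green Microtubule Cytoskeleton Dye, MitoTracker Red and Annexin V Alexa Fluor 680. After compound addition they were imaged on a CQ1 microscope at 37°C and 5% CO2, and CellPathfinder machine-learning gating split them into Hoechst high-intensity objects or normal cells, normal cells into healthy, pyknosed or fragmented nuclei, and pyknosed cells into mitotic or apoptotic.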

HEK-293T = test: Multiplex assay against HEK293T; conditions: human, number of replicates 2; procedure, shortened: as §1
U2OS = test: Multiplex assay against U2OS; conditions: human, number of replicates 2; procedure, shortened: as §1
[1] = 12 h, 1 µM, compound concentration 1 uM
[2] = 12 h, 10 µM, compound concentration 10 uM
[3] = 24 h, 1 µM, compound concentration 1 uM
[4] = 24 h, 10 µM, compound concentration 10 uM
[5] = 48 h, 1 µM, compound concentration 1 uM
[6] = 48 h, 10 µM, compound concentration 10 uM

Q: What does the source list for `CS(=O)(=O)c1ccc(C(=O)Nc2cccc(COc3ccc(Br)cc3CNCCO)c2)c(Cl)c1.O=CO`?
A: Population Apoptotic (%) (Fibroblast; [1]): 37% and 48%; Population Hoechst High Intensity Objects (%) (Fibroblast; [1]): 0%; Population Mitotic Cells (%) (Fibroblast; [1]): 62% and 51%; Total Cell Count (Fibroblast; [1]): 153 and 242; Population Apoptotic (%) (Fibroblast; [2]): 58% and 47%; Population Hoechst High Intensity Objects (%) (Fibroblast; [2]): 0%; Population Mitotic Cells (%) (Fibroblast; [2]): 41% and 52%; Population Pyknosed Nuclei (%) (Fibroblast; [2]): 28%; Total Cell Count (Fibroblast; [2]): 238 and 244; Population Apoptotic (%) (Fibroblast; [3]): 70% and 59%; Population Hoechst High Intensity Objects (%) (Fibroblast; [3]): 0%; Population Mitotic Cells (%) (Fibroblast; [3]): 30% and 40%; Population Pyknosed Nuclei (%) (Fibroblast; [3]): 20% and 18%; Total Cell Count (Fibroblast; [3]): 148 and 236; Population Apoptotic (%) (Fibroblast; [4]): 80% and 67%; Population Hoechst High Intensity Objects (%) (Fibroblast; [4]): 2% and 0%; Population Mitotic Cells (%) (Fibroblast; [4]): 20% and 32%; Population Pyknosed Nuclei (%) (Fibroblast; [4]): 28%; Total Cell Count (Fibroblast; [4]): 232 and 267; Population Apoptotic (%) (Fibroblast; [5]): 80% and 74%; Population Hoechst High Intensity Objects (%) (Fibroblast; [5]): 0%; Population Mitotic Cells (%) (Fibroblast; [5]): 19% and 25%; Population Pyknosed Nuclei (%) (Fibroblast; [5]): 16% and 15%; Total Cell Count (Fibroblast; [5]): 153 and 246; Population Apoptotic (%) (Fibroblast; [6]): 85% and 77%; Population Hoechst High Intensity Objects (%) (Fibroblast; [6]): 2% and 0%; Population Mitotic Cells (%) (Fibroblast; [6]): 22%; Total Cell Count (Fibroblast; [6]): 247 and 259; Population Apoptotic (%) (HEK-293T; [1]): 64% and 58%; Population Healthy Nuclei (%) (HEK-293T; [1]): 78% and 83%; Population Mitotic Cells (%) (HEK-293T; [1]): 35% and 41%; Total Cell Count (HEK-293T; [1]): 423 and 657; Population Apoptotic (%) (HEK-293T; [2]): 66%; Population Healthy Nuclei (%) (HEK-293T; [2]): 81% and 80%; Population Mitotic Cells (%) (HEK-293T; [2]): 33%; Total Cell Count (HEK-293T; [2]): 566 and 616; Population Apoptotic (%) (HEK-293T; [3]): 42% and 53%; Population Healthy Nuclei (%) (HEK-293T; [3]): 83% and 80%; Population Mitotic Cells (%) (HEK-293T; [3]): 57% and 46%; Total Cell Count (HEK-293T; [3]): 974 and 659; Population Apoptotic (%) (HEK-293T; [4]): 65% and 72%; Population Healthy Nuclei (%) (HEK-293T; [4]): 78% and 75%; Population Mitotic Cells (%) (HEK-293T; [4]): 34% and 28%; Total Cell Count (HEK-293T; [4]): 498 and 611; Population Apoptotic (%) (HEK-293T; [5]): 36% and 25%; Population Healthy Nuclei (%) (HEK-293T; [5]): 82% and 85%; Population Mitotic Cells (%) (HEK-293T; [5]): 63% and 75%; Total Cell Count (HEK-293T; [5]): 1468 and 2063; Population Apoptotic (%) (HEK-293T; [6]): 82%; Population Healthy Nuclei (%) (HEK-293T; [6]): 77% and 78%; Population Mitotic Cells (%) (HEK-293T; [6]): 36% and 17%; Total Cell Count (HEK-293T; [6]): 828 and 933; Population Apoptotic (%) (U2OS; [1]): 50% and 66%; Population Healthy Nuclei (%) (U2OS; [1]): 74% and 84%; Population Mitotic Cells (%) (U2OS; [1]): 50% and 33%; Population Apoptotic (%) (U2OS; [2]): 66% and 50%; Population Healthy Nuclei (%) (U2OS; [2]): 73%; Population Mitotic Cells (%) (U2OS; [2]): 33% and 50%; Population Apoptotic (%) (U2OS; [3]): 75% and 87%; Population Healthy Nuclei (%) (U2OS; [3]): 79% and 82%; Population Mitotic Cells (%) (U2OS; [3]): 25% and 12%; Population Pyknosed Nuclei (%) (U2OS; [3]): 15%; Population Apoptotic (%) (U2OS; [4]): 66% and 74%; Population Healthy Nuclei (%) (U2OS; [4]): 59% and 66%; Population Mitotic Cells (%) (U2OS; [4]): 33% and 25%; Population Pyknosed Nuclei (%) (U2OS; [4]): 34% and 27%; Population Apoptotic (%) (U2OS; [5]): 83%; Population Healthy Nuclei (%) (U2OS; [5]): 83% and 88%; Population Mitotic Cells (%) (U2OS; [5]): 36% and 16%; Population Pyknosed Nuclei (%) (U2OS; [5]): 9%; Population Apoptotic (%) (U2OS; [6]): 91% and 85%; Population Healthy Nuclei (%) (U2OS; [6]): 46% and 62%; Population Mitotic Cells (%) (U2OS; [6]): 8%; Population Pyknosed Nuclei (%) (U2OS; [6]): 45% and 27%

Source: ChEMBL document CHEMBL5303300, “EUbOPEN Chemogenomics Library - Multiplex” (2023)
